Here are results for 22 compounds from ChEMBL document CHEMBL1148947, “Prenylated benzophenones and xanthones from Hypericum scabrum” (J Nat Prod, 2004).

The subject of test [1] is A549. The test can be described thus: Cytotoxicity against human A549 cells after 3 days by SRB assay. The test is classed as functional, cell-based. Particulars: A549, 72 h. The essentials:
(§1)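 Cells kept in RPMI-1640 with 25 mM HEPES, 0.25% sodium bicarbonate, 10% FBS and 100 µg/mL kanamycin. Freshly trypsinized cells seeded at 1500-7500 per well with compound diluted from DMSO stock. After 3 days, attached cells fixed with cold 50% TCA, stained with 0.4% SRB, and bound dye solubilized. Absorbance read at 562 nm. IC50 = 50% reduction relative to untreated cells. Below 50% inhibition at 20 mcg/mL, percent inhibition reported.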

Test [2] deals with MCF7. In words: Cytotoxicity against human MCF7 cells after 3 days by SRB assay. It is filed as functional, cell-based. Particulars: MCF7, 72 h. The gist of the method:
as §1

Test [3] relates to A549. In words: Cytotoxicity against human A549 cells at 20 mcg/mL after 3 days by SRB assay. Particulars: for inhibition at 20 µg/mL: A549, 72 h. It is filed as functional. The gist of the method: as §1
Test [4] has as its system MCF7. In words: Cytotoxicity against human MCF7 cells at 20 mcg/mL after 3 days by SRB assay. Particulars: for inhibition at 20 µg/mL: MCF7, 72 h. It is filed as functional. The gist of the method: as §1

≈ marks a conversion by molar mass, not a printed value. Calls of active or inactive are those of the source. The rule behind the calls is not given here. Where only a bound is given, the exact number is not on record here.

In the case of `COc1ccc(O)c2c(=O)c3cc(O)ccc3oc12`, the IC50 is 8.5 µg/mL (≈ 32.9 µM) in the test on A549 [1] and 15.2 µg/mL (≈ 58.9 µM) in the test with MCF7 [2].
For `O=c1cc(-c2ccc(O)c(O)c2)oc2cc(O)cc(O)c12` [LUTEOLIN], the figures for the IC50 in the test on A549 [1] and with MCF7 [2] were 12.9 µg/mL (≈ 45.1 µM) and 14.3 µg/mL (≈ 50 µM), respectively.
In the case of `O=c1c(O)c(-c2cc(O)c(O)c(O)c2)oc2cc(O)cc(O)c12` [MYRICETIN], the half-maximal inhibitory concentration (IC50) amounted to 14.8 µg/mL (≈ 46.5 µM) in the test on A549 [1] and 4.7 µg/mL (≈ 14.8 µM) in the test with MCF7 [2].
For `CC1(C)CCc2c(c(O)cc3oc4cc(O)cc(O)c4c(=O)c23)O1` [HYPERXANTHONE E], the figures for the IC50 in the test with A549 [1] and in the test on MCF7 [2] were 18.5 µg/mL (≈ 56.3 µM) and 19.3 µg/mL (≈ 58.8 µM), respectively.
Regarding `O=c1c(O[C@@H]2OC[C@@H](O)[C@@H](O)[C@@H]2O)c(-c2ccc(O)c(O)c2)oc2cc(O)cc(O)c12`, the inhibition at 20 µg/mL stood at 11% in the test on A549 [3] and 17% with MCF7 [4]. Besides, the IC50 in the test with A549 [1] and in the test on MCF7 [2] was greater than 20 µg/mL throughout.
Turning to `C[C@@H]1O[C@@H](Oc2c(-c3ccc(O)c(O)c3)oc3cc(O)cc(O)c3c2=O)[C@H](O)[C@H](O)[C@H]1O` [QUERCITRIN], the inhibition at 20 µg/mL in the test on A549 [3] is 12%; with MCF7 [4], 18%. Further, the IC50 with A549 [1] and with MCF7 [2] was greater than 20 µg/mL each time.
As to `C=C(C)C(O)Cc1c(O)ccc2oc3cc(O)cc(O)c3c(=O)c12` (centres undefined) [HYPERXANTHONE D], the results for the inhibition at 20 µg/mL with A549 [3] and with MCF7 [4] were 43% and 34%, respectively. For the same compound, the concentration for half-maximal inhibition (IC50) in the test with A549 [1] and in the test with MCF7 [2] was greater than 20 µg/mL in each case.
In the case of `O=c1c2cc(O)ccc2oc2cccc(O)c12`, the IC50 came to 14.5 µg/mL (≈ 63.5 µM) with A549 [1] and 19.5 µg/mL (≈ 85.5 µM) in the test on MCF7 [2].
In the case of `O=c1c(O[C@@H]2O[C@H](CO)[C@H](O)[C@H](O)[C@H]2O)c(-c2ccc(O)c(O)c2)oc2cc(O)cc(O)c12`, the outcome in the test on A549 [3] and in the test with MCF7 [4] was inactive.
With `CC(C)=CC[C@@]12C[C@H]3[C@@H](C=C(C)C)[C@@](C(=O)c4ccccc4)(C1=O)C(=O)[C@@](CC=C(C)C)(C2=O)C3(C)C` [HYPERIBONE K], the IC50 in the test on A549 [1] is 13.7 µg/mL (≈ 27.4 µM); in the test on MCF7 [2] it was 10 µg/mL (≈ 20 µM).
Turning to `CC(C)=CC[C@H]1C[C@@]2(CC=C(C)C)C(=O)C(C(=O)c3ccccc3)=C(O)[C@](C)(C2=O)C1(C)C` [HYPERIBONE L], the values for the IC50 with A549 [1] and in the test on MCF7 [2] were 9.2 µg/mL (≈ 20.5 µM) and 15 µg/mL (≈ 33.4 µM), respectively.
For the compound `O=c1c(-c2c(O)cc(O)c3c(=O)cc(-c4ccc(O)cc4)oc23)c(-c2ccc(O)cc2)oc2cc(O)cc(O)c12`, the inhibition at 20 µg/mL in the test with A549 [3] is 27%; in the test with MCF7 [4], 26%. Moreover, the 50% inhibitory concentration (IC50) in the test with A549 [1] and with MCF7 [2] was greater than 20 µg/mL in each case.
As to `O=c1c2ccc(O)c(O)c2oc2cc(O)cc(O)c12`, the IC50 in the test with A549 [1] came out at 10 µg/mL (≈ 38.4 µM); in the test on MCF7 [2] it was 9.3 µg/mL (≈ 35.7 µM).
Turning to `O=c1c(O[C@@H]2O[C@@H](CO)[C@H](O)[C@H]2O)c(-c2ccc(O)c(O)c2)oc2cc(O)cc(O)c12`, the result in the test on A549 [3] and in the test with MCF7 [4] was inactive.
As for `C[C@H]1O[C@@H](Oc2c(-c3cc(O)c(O)c(O)c3)oc3cc(O)cc(O)c3c2=O)[C@@H](O)[C@@H](O)[C@@H]1O` [MYRICITRIN], in the test on A549 [3], at 20 µg/mL the inhibition was 13%. The results for the IC50 with A549 [1] and in the test with MCF7 [2] were greater than 20 µg/mL and 11.2 µg/mL (≈ 24.1 µM), respectively.
Take `CC(C)=CC[C@H]1C[C@]2(CC=C(C)C)C(=O)C(C(=O)c3ccccc3)=C(O)[C@](CC=C(C)C)(C2=O)C1(C)C`: the values for the concentration for half-maximal inhibition (IC50) in the test on A549 [1] and in the test on MCF7 [2] were 13.7 µg/mL (≈ 27.3 µM) and 10 µg/mL (≈ 19.9 µM), respectively.
For `CC1(C)C=Cc2c(c(O)cc3oc4cc(O)cc(O)c4c(=O)c23)O1` [TOXYLOXANTHONE B], the inhibition at 20 µg/mL with A549 [3] turned out to be 28%; with MCF7 [4] it was 17%. Further, the IC50 with A549 [1] and with MCF7 [2] was greater than 20 µg/mL each time.
In the test with A549 [3], `CC(C)=CCC[C@]1(C)[C@@H](CC=C(C)C)C[C@]2(C)C(=O)[C@@]3(CC=C(C)C)O[C@]2(O)[C@]1(C(=O)C(C)C)C3=O` [HYPERIBONE J] yielded an inhibition at 20 µg/mL of 49%. Also, the IC50 with A549 [1] is greater than 20 µg/mL; with MCF7 [2], 17.8 µg/mL (≈ 35.7 µM).
As to `C=C(C)C(O)Cc1c(O)c(O)cc2oc3cc(O)cc(O)c3c(=O)c12` (centres undefined) [HYPERXANTHONE C], the half-maximal inhibitory concentration (IC50) in the test on A549 [1] was determined as 9.3 µg/mL (≈ 27 µM); in the test with MCF7 [2], 11.2 µg/mL (≈ 32.5 µM).
As to `CC(C)(O)C1Cc2c(c(O)cc3oc4cc(O)cc(O)c4c(=O)c23)O1` (centres undefined) [HYPERXANTHONE A], the inhibition at 20 µg/mL with A549 [3] was determined as 26%; in the test on MCF7 [4], 27%. In addition, the 50% inhibitory concentration (IC50) in the test with A549 [1] and in the test with MCF7 [2] was greater than 20 µg/mL throughout.
Take `CC(C)=CCc1c(O)c(O)cc2oc3cc(O)cc(O)c3c(=O)c12`: the concentration for half-maximal inhibition (IC50) worked out at 18.5 µg/mL (≈ 56.3 µM) with A549 [1] and 18.4 µg/mL (≈ 56 µM) in the test with MCF7 [2].
Compound `O=c1c(O)c(-c2ccc(O)c(O)c2)oc2cc(O)cc(O)c12` [QUERCETIN] came in with an inhibition at 20 µg/mL in the test with A549 [3] of 21%. Also, the values for the IC50 with A549 [1] and in the test on MCF7 [2] were greater than 20 µg/mL and 19.5 µg/mL (≈ 64.5 µM), respectively.
